# Assay results: ChEMBL document CHEMBL4359826, “Preparation of bivalent agonists for targeting the mu opioid and cannabinoid receptors” (Eur J Med Chem, 2019)
# Calls of active or inactive are those of the source. No cut-off for these calls is given here.
# Tests used:
# Cannabinoid receptor [1] = biological target: T1, Cannabinoid receptor (Rattus norvegicus, UniProt Q9QZN9+P20272); test: Displacement of [3H]JWH-018 from CB1R/CB2R in Wistar rat brain membranes after 60 mins by liquid scintillation analysis; format: cell membranes
# [2] = biological target: T2, Cannabinoid receptor 2 (Rattus norvegicus) (UniProt Q9QZN9); test: Displacement of [3H]JWH-018 from CB2R in Wistar rat brain membranes at 10 uM after 60 mins by liquid scintillation analysis relative to control; format: cell membranes
# T2 sequence (whole entry): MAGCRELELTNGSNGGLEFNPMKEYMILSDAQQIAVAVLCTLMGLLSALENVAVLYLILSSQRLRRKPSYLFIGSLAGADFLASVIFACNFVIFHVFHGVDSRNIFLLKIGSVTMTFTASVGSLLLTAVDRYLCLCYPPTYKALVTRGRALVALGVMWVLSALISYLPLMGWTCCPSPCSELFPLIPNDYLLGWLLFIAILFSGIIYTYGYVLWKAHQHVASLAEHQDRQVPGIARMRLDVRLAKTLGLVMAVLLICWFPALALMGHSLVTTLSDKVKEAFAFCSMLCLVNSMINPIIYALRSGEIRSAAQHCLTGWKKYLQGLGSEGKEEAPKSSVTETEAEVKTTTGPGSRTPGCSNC
# Procedure, shortened: (§1)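 Whole rat brain membranes (cerebellum removed; 0.3–0.5 mg/mL protein) in 50 mM Tris-HCl pH 7.4 with 2.5 mM EGTA, 5 mM MgCl2 and 0.5 mg/mL fatty-acid-free BSA, 30 °C. Kinetics used 0.6 nM [3H]JWH-018: association over 0–90 min, dissociation started with 10 µM JWH-018 after 60 min. Saturation over 0.5–35 nM. Competitors at 10^-11–10^-5 M, 60 min. Nonspecific binding with 10 µM JWH-018. Filtration onto PEI-soaked GF/B filters; n≥3.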
# [3] = biological target: T3, Cannabinoid receptor (Rattus norvegicus) (UniProt Q9QZN9+P20272); test: Antagonist activity at CB1R/CB2R in Wistar rat brain membranes at 10 uM in presence of JWH-018 after 60 mins by [35S]-GTPgammaS binding assay relative to control; format: functional, cell membranes
# Procedure, shortened: (§2)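 Rat brain membranes (30 µg protein/tube) incubated 60 min at 30 °C with 0.05 nM [35S]GTPγS and ligand at 10^-10–10^-5 M. Buffer: 50 mM Tris-HCl pH 7.4 with 30 µM GDP, 100 mM NaCl, 3 mM MgCl2, 1 mM EGTA. […] Nonspecific binding taken with 10 µM GTPγS; basal set as 100%. Filtration and scintillation counting; n≥3.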
# [4] = biological target: Delta-type opioid receptor (Rattus norvegicus, UniProt P33533); test: Displacement of [3H]Ile5,6-deltorphin-2 from DOR in Wistar rat brain membranes after 60 mins by liquid scintillation analysis; format: cell membranes
# [5] = Agonist activity at MOR/CB1R/CB2R receptor in Wistar rat brain membranes after 60 mins by [35S]-GTPgammaS binding assay; format: cell membranes
# [6] = biological target: Kappa-type opioid receptor (Cavia porcellus, UniProt P41144); format: cell membranes, Brain, Membranes
# Rattus norvegicus [7] = organism: Rattus norvegicus; conditions: Wistar, Brain, Membranes, at 10 µM
# Mu-type opioid receptor = Mu-type opioid receptor (Rattus norvegicus, UniProt P33535); test: Displacement of [3H]DAMGO from MOR in Wistar rat brain membranes after 60 mins by liquid scintillation analysis; format: cell membranes
# Cannabinoid receptor [8] = biological target: T1, Cannabinoid receptor; format: cell membranes, Wistar, Brain, Membranes
# [9] = biological target: T3, Cannabinoid receptor (Rattus norvegicus); test: Displacement of [3H]JWH-018 from CB1R/CB2R in Wistar rat brain membranes at 10 uM after 60 mins by liquid scintillation analysis; format: cell membranes; procedure, shortened: as §1
# Rattus norvegicus [10] = organism: Rattus norvegicus; test: Antagonist activity at MOR/CB1R/CB2R in Wistar rat brain membranes at 10 uM in presence of N-[6-[[2-[[(4R,4aS,7aR,12bS)-4a-hydroxy-9-methoxy-3-methyl-2,4,5,6,7a,13-hexahydro-1H-4,12-methanobenzofuro[3,2-e]isoquinoline-7-ylidene]amino]oxyacetyl]amino]hexyl]-6-[3-(naphthalene-1-carbonyl)indol-1-yl]hexanamide after 60 mins by [35S]-GTPgammaS binding assay relative to control; format: cell membranes; procedure, shortened: as §2
# Rattus norvegicus [11] = organism: Rattus norvegicus; test: Antagonist activity at MOR/CB1R/CB2R in Wistar rat brain membranes at 10 uM in presence of (S)-N-((2R,8S)-18-(3-(1-naphthoyl)-1H-indol-1-yl)-8-benzyl-3,6,9,12-tetraoxo-4,7,10,13-tetraazaoctadecan-2-yl)-2-amino-3-(4-hydroxyphenyl)propanamide after 60 mins by liquid scintillation analysis relative to control; format: cell membranes; procedure, shortened: as §2
# [12] = biological target: Mu-type opioid receptor (Rattus norvegicus) (UniProt P33535); test: Antagonist activity at MOR in Wistar rat brain membranes at 10 uM in presence of oxycodone after 60 mins by [35S]-GTPgammaS binding assay relative to control; format: functional, cell membranes
# Procedure, shortened: (§3)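 Rat brain membranes (30 µg protein/tube) incubated 60 min at 30 °C with 0.05 nM [35S]GTPγS and ligand at 10^-10–10^-5 M. Buffer: 50 mM Tris-HCl pH 7.4 with 30 µM GDP, 100 mM NaCl, 3 mM MgCl2, 1 mM EGTA. Nonspecific binding taken with 10 µM GTPγS; basal set as 100%. Filtration and scintillation counting; n≥3.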
# [13] = biological target: Mu-type opioid receptor (Rattus norvegicus) (UniProt P33535); test: Antagonist activity at MOR in Wistar rat brain membranes at 10 uM in presence of Tyr-D-Ala-Gly-Phe-NH2 after 60 mins by [35S]-GTPgammaS binding assay relative to control; format: functional, cell membranes; procedure, shortened: as §3
# T3 sequence (P20272 whole entry, looked up, one chain of several): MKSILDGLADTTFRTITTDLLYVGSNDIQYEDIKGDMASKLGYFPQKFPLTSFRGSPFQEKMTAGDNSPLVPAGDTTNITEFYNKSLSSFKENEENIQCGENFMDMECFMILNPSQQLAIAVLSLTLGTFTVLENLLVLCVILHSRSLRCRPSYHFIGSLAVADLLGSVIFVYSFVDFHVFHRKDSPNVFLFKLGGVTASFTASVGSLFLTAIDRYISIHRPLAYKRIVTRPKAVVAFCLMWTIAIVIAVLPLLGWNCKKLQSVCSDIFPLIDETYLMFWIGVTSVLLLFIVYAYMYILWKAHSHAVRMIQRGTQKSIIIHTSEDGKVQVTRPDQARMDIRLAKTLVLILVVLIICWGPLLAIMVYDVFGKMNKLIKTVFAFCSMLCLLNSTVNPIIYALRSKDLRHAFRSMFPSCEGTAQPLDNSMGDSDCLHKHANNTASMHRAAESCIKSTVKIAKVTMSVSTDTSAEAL
# Sequence of Kappa-type opioid receptor (P41144 whole entry): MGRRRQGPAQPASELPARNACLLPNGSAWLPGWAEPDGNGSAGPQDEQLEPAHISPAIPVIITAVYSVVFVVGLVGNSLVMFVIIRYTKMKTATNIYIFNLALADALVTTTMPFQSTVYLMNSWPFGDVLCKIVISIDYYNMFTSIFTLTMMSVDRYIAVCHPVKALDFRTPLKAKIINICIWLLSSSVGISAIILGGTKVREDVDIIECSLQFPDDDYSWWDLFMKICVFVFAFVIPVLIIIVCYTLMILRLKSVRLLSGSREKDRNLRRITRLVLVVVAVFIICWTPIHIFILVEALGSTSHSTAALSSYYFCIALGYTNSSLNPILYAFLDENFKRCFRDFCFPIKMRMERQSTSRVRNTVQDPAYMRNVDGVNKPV
# Sequence of Delta-type opioid receptor (P33533 whole entry): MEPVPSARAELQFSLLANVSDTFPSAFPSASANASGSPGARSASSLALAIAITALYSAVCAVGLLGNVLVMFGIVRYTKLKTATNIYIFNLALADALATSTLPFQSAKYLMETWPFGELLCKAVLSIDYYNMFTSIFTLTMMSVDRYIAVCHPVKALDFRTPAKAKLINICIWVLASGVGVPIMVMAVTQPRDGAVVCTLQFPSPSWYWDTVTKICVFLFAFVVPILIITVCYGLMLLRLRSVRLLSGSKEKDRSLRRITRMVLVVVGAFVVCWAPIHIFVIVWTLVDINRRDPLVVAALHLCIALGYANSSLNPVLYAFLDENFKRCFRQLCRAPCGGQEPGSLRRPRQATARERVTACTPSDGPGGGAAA
# Sequence of Mu-type opioid receptor (P33535 whole entry): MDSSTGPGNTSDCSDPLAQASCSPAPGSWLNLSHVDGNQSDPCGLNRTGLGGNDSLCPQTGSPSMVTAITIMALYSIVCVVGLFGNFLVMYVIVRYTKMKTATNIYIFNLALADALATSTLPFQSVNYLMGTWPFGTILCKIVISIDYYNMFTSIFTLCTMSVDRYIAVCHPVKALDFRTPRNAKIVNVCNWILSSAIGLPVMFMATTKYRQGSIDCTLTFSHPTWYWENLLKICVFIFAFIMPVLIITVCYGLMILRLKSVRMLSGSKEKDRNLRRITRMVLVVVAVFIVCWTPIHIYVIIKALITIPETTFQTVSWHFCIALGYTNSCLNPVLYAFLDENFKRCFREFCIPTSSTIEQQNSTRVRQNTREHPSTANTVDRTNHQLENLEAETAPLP
# Sequence of Mu-type opioid receptor (Rattus norvegicus) (P33535 whole entry): as above
Molecule,Ki (Cannabinoid receptor [1]) [nM],Ki [4] [nM],EC50 [5] [nM],Ki [6] [nM],Emax (Rattus norvegicus [7]) [%],Ki (Mu-type opioid receptor) [nM],also measured
H-RVDPVNFKLLSH-OH,> 10000,–,–,–,–,–,–
COc1ccc(C(=O)c2c(C)n(CCN3CCOCC3)c3cc(I)ccc23)cc1,27,–,–,–,–,–,Activity [2]: 70%; Emax [3]: 100%
COc1ccc2c3c1O[C@H]1/C(=N\OCC(=O)NCCCCCCN)CC[C@@]4(O)[C@@H](C2)N(C)CC[C@]314,–,659,305,380,111,41,–
COc1ccc2c3c1O[C@H]1/C(=N\OCC(=O)NCCN)CC[C@@]4(O)[C@@H](C2)N(C)CC[C@]314,–,533,450,471,113,17,–
CC(=O)NCCCCCn1cc(C(=O)c2cccc3ccccc23)c2ccccc21,145,–,2150,–,83,–,Ki (Cannabinoid receptor [8]): 149 nM
NC(=O)[C@H](Cc1ccccc1)NC(=O)[C@H](Cc1ccccc1)NC(=O)[C@@H]1CCCN1C(=O)[C@@H](N)Cc1ccc(O)cc1,–,–,–,–,–,–,Activity [9]: inactive
CC(C)C[C@H](NC(=O)[C@H](Cc1ccccc1)NC(=O)[C@H](CCCCN)NC(=O)[C@H](Cc1ccccc1)NC(=O)[C@H](CC(N)=O)NC(=O)[C@@H](NC(=O)[C@@H]1CCCN1)C(C)C)C(=O)N[C@@H](CO)C(=O)N[C@@H](Cc1cnc[nH]1)C(=O)O [HEMOPRESSIN],2793,–,–,–,–,–,–
C=CCN1CC[C@]23c4c5ccc(O)c4O[C@H]2C(=O)CC[C@@]3(O)[C@H]1C5,–,–,–,–,–,–,Activity [9]: inactive
COc1ccc2c3c1O[C@H]1/C(=N\OCC(=O)NCCNC(=O)CCCCCn4cc(C(=O)c5cccc6ccccc56)c5ccccc54)CC[C@@]4(O)[C@@H](C2)N(C)CC[C@]314,255,623,–,337,100,33,Emax (Rattus norvegicus [10]): 102%; Emax (Rattus norvegicus [11]): 103%; Emax [3]: 107%; Emax [12]: 101%; Emax [13]: 102%; Ki (Cannabinoid receptor [8]): 9.3 nM
CCCCCn1cc(C(=O)c2cccc3ccccc23)c2cc(Br)ccc21,59,–,–,–,–,–,–
C[C@@H](NC(=O)[C@@H](N)Cc1ccc(O)cc1)C(=O)NCC(=O)N[C@@H](Cc1ccccc1)C(=O)NCCCC(=O)NCCCCCn1cc(C(=O)c2cccc3ccccc23)c2ccccc21,928,92,60,50,125,20,Ki (Cannabinoid receptor [8]): 1042 nM
